Only some compounds are listed: those with a hit (about 4.2% of all), similar ones and a draw of the others.
CHO parental Ca: signal in parental CHO cells, OX1R antagonist counter-screen; parental CHO-K1, ATP-induced calcium, Fluo-8 fluorescence; inhibition, % at 5.6 µM; hit rate 0.63% among 330,000; AID 463079;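 active = inhibition above that plate's mean sample inhibition plus 3 SD, cut at about 26% in these data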;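 note: 0% = ATP-challenged DMSO wells and 100% = DMSO wells without ATP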
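Material: Parental CHO cells | Reagent: ATP | Compound dosing: Single nominal dose of 5.6 µM per compound | Detection: Intracellular calcium via Fluo-8 no-wash fluorescent dye | Read-out: % inhibition of ATP-induced calcium mobilization | Benchmarks: Low control ATP plus DMSO, high control DMSO only | Replicates: Singlicate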
OX1R antag-1: antagonists of human orexin 1 receptor (OX1R); O43613; OX1R-expressing cells, FRET antagonist read-out; inhibition, % at 6.6 µM; hit rate 1.8% among 330,000; in the data active = inhibition mostly above about 38%, no sharp cut-off; inactive = mostly below about 40%;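 note: 0% = agonist challenge alone and 100% = reference antagonist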
Target sequence (O43613 whole entry, looked up): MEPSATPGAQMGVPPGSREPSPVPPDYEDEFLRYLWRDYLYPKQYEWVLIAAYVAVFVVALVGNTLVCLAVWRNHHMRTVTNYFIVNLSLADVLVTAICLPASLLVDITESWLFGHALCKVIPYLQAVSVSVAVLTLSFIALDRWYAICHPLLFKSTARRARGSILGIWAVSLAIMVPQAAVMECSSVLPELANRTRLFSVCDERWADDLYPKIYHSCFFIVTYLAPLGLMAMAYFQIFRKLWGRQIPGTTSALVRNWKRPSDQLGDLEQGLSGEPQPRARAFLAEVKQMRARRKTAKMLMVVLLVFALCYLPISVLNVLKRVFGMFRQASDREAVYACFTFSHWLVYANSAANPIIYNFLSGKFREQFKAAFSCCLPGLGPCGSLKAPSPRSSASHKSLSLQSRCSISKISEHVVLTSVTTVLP
OX1R antag-2: human HCRTR1 antagonism. O43613. CHO/OX1R cells, Fluo-8 calcium fluorescence, orexin A. inhibition, % at 5 µM. hit rate 0.43% among 330,000;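 active = inhibition above its plate's threshold, mean inhibition of all tested compounds on the plate plus 3 SD, cut at about 37% in these data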;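 note: 0% = orexin A challenge wells and 100% = SB-334867-A antagonist wells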
TAAR1 antag: human TAAR1 antagonism. Q96RJ0. CHO RD-HGA16 TAAR1, Fluo-8 calcium fluorescence, antagonist. inhibition, % at 3 µM. hit rate 1.5% among 360,000. AID 624466;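 active = inhibition above a per-plate cutoff, the mean inhibition of test compounds on that plate plus 3 SD, cut at about 49% in these data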;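 note: 0% = DMSO plus EC80 beta-PEA response and 100% = DMSO alone without agonist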
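Material: RD-HGA16 CHO cells with stable hTAAR1 and Gα16; Dosing: single nominal final test compound concentration of 3 µM; Schedule: seeding 17-24 h prior, 75-min 37 °C, 30-min RT dye loading; Detection: kinetic Fluo-8 calcium fluorescence measurement; Measure: % inhibition from peak post-agonist over basal fluorescence ratio; Benchmarks: vehicle and agonist controls.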
GalR3 antagonist: antagonists of human GalR3. HEK293 GalR3-CNG cAMP membrane potential fluorescence; galR3 body fused to GalR1 C-terminus. inhibition, % at 3 µM. hit rate 0.44% among 360,000. AID 651719;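 active = inhibition above the screen-wide average plus 3 SD, cut at about 13% in these data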;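 note: forskolin and galanin both at EC90 stimulate the cells; cAMP rise reported by CNG channel membrane potential dye signal; 0% = forskolin plus galanin with DMSO and 100% = forskolin alone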
Target sequence (O60755 1-299 limits assumed): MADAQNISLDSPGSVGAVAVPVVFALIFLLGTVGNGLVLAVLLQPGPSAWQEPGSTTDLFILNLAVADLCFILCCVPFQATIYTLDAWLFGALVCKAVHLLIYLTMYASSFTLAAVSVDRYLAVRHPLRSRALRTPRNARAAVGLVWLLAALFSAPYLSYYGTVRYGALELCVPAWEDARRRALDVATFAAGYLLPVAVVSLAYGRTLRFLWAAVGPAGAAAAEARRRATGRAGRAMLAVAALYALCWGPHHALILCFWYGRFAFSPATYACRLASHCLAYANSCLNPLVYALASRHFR
TAAR1 ag: human TAAR1 agonism; Q96RJ0; CHO RD-HGA16 TAAR1, Fluo-8 calcium fluorescence; vehicle wells 0%, saturating PEA agonist 100%; activation, % at 3 µM; hit rate 0.99% among 360,000; AID 624467;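 active = activation above the mean activation of all test compounds in the run plus 3 SD, cut at about 38% in these data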
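System: CHO-derived RD-HGA16 cells with stable Gα16 and human TAAR1. Times: 17-24 h plating, Fluo-8 75 min 37 °C, 30 min RT. Measured by: calcium-sensitive Fluo-8 signal, excitation 470-495, emission 515-575 nm. Read-out basis: % activation relative to PEA EC100 response. Control set: DMSO and PEA EC100. Repeats: no replicates (n 1).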
TAAR1 ag confirm: human TAAR1 agonism, confirmed; shares compounds with TAAR1 ag; activation, % at 3 µM; hit rate 82% among 2,400; CHO RD-HGA16 TAAR1, Fluo-8 calcium fluorescence; scaled: DMSO 0%, maximal phenethylamine 100%;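 active = activation above a cutoff set at the run's mean compound activation plus 3 SD, cut at about 39% in these data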
Ga16 ag counter: nonselective agonism, TAAR1 counter-screen; shares compounds with TAAR1 ag; CHO-Ga16 parental, Fluo-8 calcium fluorescence; normalized to maximal ATP response, DMSO zero; activation, % at 3 µM; hit rate 50% among 2,400;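 active = activation above the run cutoff, the mean activation over all tested wells plus 3 SD, cut at about 12% in these data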;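 note: 0% = DMSO wells and 100% = maximal ATP response on the peak over basal ratio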
TAAR1 desensitize: TAAR1 response desensitization, agonist counter-screen | CHO RD-HGA16 hTAAR1, Fluo-8 calcium, beta-PEA response inhibition | inhibition, % at 3 µM | shares compounds with TAAR1 ag | hit rate 46% among 2,400;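 active = inhibition above the run cutoff, the mean inhibition of all test compounds plus 3 SD, cut at about 49% in these data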;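 note: beta-PEA stimulus applied at its EC80; loss of beta-PEA calcium signal after compound pretreatment read as receptor desensitization; 0% = DMSO with beta-PEA at EC80 and 100% = DMSO alone without agonist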
Ga16 nonsel ant: counter-screen for TAAR1 agonists: nonselective Ga16 antagonists. shares compounds with TAAR1 ag. CHO-Ga16 ATP-induced calcium, Fluo-8 fluorescence. inhibition, % at 3 µM. hit rate 39% among 2,400. AID 651952;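 active = inhibition above the plate's mean compound inhibition plus 3 SD, computed per plate, cut at about 22% in these data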;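 note: 0% = EC80 ATP with DMSO and 100% = DMSO wells without ATP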
Numbers without * were called inactive; x = not tested or not shown; + = active, no number.

SMILES	CHO parental Ca	OX1R antag-1	OX1R antag-2	TAAR1 antag	GalR3 antagonist	TAAR1 ag	TAAR1 ag confirm	Ga16 ag counter	TAAR1 desensitize	Ga16 nonsel ant
CN(C)/C=C1\C=C2C(=O)c3ccccc3N2C1=O	50*	10	46*	87*	0	413*	+	+	104*	94*
O=C1NC[C@@H](CCCCN2C[C@H](Cc3ccccc3)N(CC3CCCCC3)C(=O)C2=O)N(CCc2ccc(O)cc2)C1=O	x	x	x	-19	-4	1	x	x	x	x
N=c1c2c(ncn1Cc1ccco1)Oc1cc(O)ccc1C2c1ccccc1 (stereo not drawn)	3	13	-4	-14	-1	0	x	x	x	x
COc1ccc(S(=O)(=O)n2nc(OC(=O)c3ccccc3)cc2N)cc1	-9	13	-1	7	-1	57*	51*	13*	6	16
COc1ccc2cc(-c3ccccc3)c(=O)oc2c1	-3	8	-19	-16	-9	6	x	x	x	x
COc1ccc(-n2c(SCC(N)=O)nnc2-c2ccc(NS(=O)(=O)c3ccc(C)cc3)cc2)cc1	0	8	-9	-3	-1	9	x	x	x	x
Cc1cc(NS(=O)(=O)c2ccccc2)ccc1NS(=O)(=O)c1ccccc1	x	x	x	-10	5	5	x	x	x	x
CC(C)c1ccc(NC(=O)[C@@H](C)NC(=O)[C@@H]2Cc3ccccc3CN2)cc1	-28	12	-30	-4	-6	78*	31	12*	-9	4
COc1ccccc1-n1nnnc1SCC(=O)NCC1CCCO1 (stereo not drawn)	1	17	-7	-18	3	2	x	x	x	x
O=C(CCSc1nnc(-c2ccncc2)o1)Nc1ccc(Cl)cc1	-2	1	-8	-15	-1	40*	40*	4	8	15
O=S(=O)(Cc1ccccc1)N1CCc2ccccc2C1	-9	11	-14	3	-3	3	x	x	x	x
Cc1ccccc1Nc1nnc(SCc2cc(=O)n3ccsc3n2)s1	2	4	-27	21	-4	2	x	x	x	x
O=C(NCCc1ccccc1)C1CCCN(S(=O)(=O)c2cccc3nsnc23)C1 (stereo not drawn)	-30	36	-25	72*	2	97*	85*	6	91*	15
CCOC(=O)[C@]12CCC=C1N(CCC1=CCCCC1)C(=O)[C@H](CC(=O)NCCC(C)C)C2	x	x	x	-14	-1	1	x	x	x	x
O=C(CSCc1ccccc1)Nc1ccc(F)c(F)c1	-8	21	-2	-2	-4	1	x	x	x	x
Cc1cc(NC(=O)CSc2nc(-c3ccco3)cc(C(F)(F)F)n2)no1	-20	30	-16	18	2	44*	-1	5	3	11
CCN(CC)c1ccc(/C=C(/C#N)c2nc3ccccc3[nH]2)c(OC(C)C)c1	66*	39*	116*	99*	-7	92*	25	30*	65*	64*
COc1ccc(NC(=O)C2CC(=O)NC(Nc3cccc(C)c3)=N2)cc1 (stereo not drawn)	-5	24	-5	8	-2	51*	54*	3	14	8
Cc1ccccc1OCC(=O)NNC(=O)CSc1nc(N)cc(N)n1	1	18	-28	-6	-1	1	x	x	x	x
S=C1SCN(Cc2ccccc2)CN1Cc1ccccc1	x	x	x	-11	-7	7	x	x	x	x
COC(=O)c1ccc(COc2ccccc2/C=C(\C#N)C(=O)Nc2ccccc2C)cc1	-8	8	-26	-8	-6	2	x	x	x	x
O=S1(=O)N=C(N2CCc3ccccc3C2)c2ccccc21	-16	15	-26	3	-1	63*	61*	3	9	8
O=C(NCc1ccco1)c1cc2nc(-c3ccc4c(c3)OCO4)cc(C(F)(F)F)n2n1	-15	26	-10	-4	-1	9	x	x	x	x
CCC(C)(C)NC(=O)CN(C(=O)CNS(=O)(=O)c1ccc(C)cc1)c1ccc2c(c1)OCCO2	-20	10	-23	-13	-2	52*	82*	26*	12	8
Clc1ccccc1-c1nnc2n1-c1ccccc1SC2	-9	13	1	-11	-6	3	x	x	x	x
SMILES	CHO parental Ca	OX1R antag-1	OX1R antag-2	TAAR1 antag	GalR3 antagonist	TAAR1 ag	TAAR1 ag confirm	Ga16 ag counter	TAAR1 desensitize	Ga16 nonsel ant
COC(=O)c1ccc(N2CCOCC2)c(NC(=O)Nc2cccc(OC)c2)c1	1	9	-20	6	-3	2	x	x	x	x
CCCc1c(-c2ccc(Cl)cc2)ncn1CCc1ccccc1OC	x	x	x	52*	-9	56*	82*	15*	83*	26*
O=C(Cc1n[nH]c(=O)[nH]c1=O)N/N=C/c1cccc(O)c1	1	18	-28	-11	-3	60*	60*	4	21	9
CC[C@]12c3[nH]c4ccccc4c3CCN1C(=O)C(CC(=O)NCCCN(C)C)C[C@@H]2C(=O)N1CCN(C(=O)C2CC2)CC1 (stereo partly drawn)	-11	3	3	-10	3	1	x	x	x	x
O=C(CNCc1ccccn1)N1CCc2ccccc2C1	-7	11	-2	3	-10	47*	28	0	-2	6
COc1ccc(NC(=O)N2CCCC(c3ccccc3)C2)cc1 (stereo not drawn)	x	x	x	27	-10	55*	61*	0	33	13
COc1ccc(-n2nnnc2/C=C\Nc2ccccc2C(=O)c2ccccc2)cc1	8	17	-7	14	-2	2	x	x	x	x
CCC1CCc2sc(C(=O)NCC(c3ccc(OC)cc3)N3CCCC3)cc2C1 (stereo not drawn)	-21	21	-40	-22	-6	46*	42*	5	20	16
Oc1ccc(CN2CCc3ccccc3C2)c2cccnc12	-13	5	-15	62*	-4	81*	77*	0	24	6
CN1CCN(C(=O)/C=C\c2ccc(Cl)cc2)CC1	-11	23	-19	-5	-4	0	x	x	x	x
Fc1ccc(-[n+]2nc(Nc3ccccc3)sc2-c2c(Cl)cccc2Cl)cc1	34	30	11	32	-3	74*	89*	35*	73*	29*
O=C(CNS(=O)(=O)c1ccc([N+](=O)[O-])cc1)N/N=C\c1ccc(O)cc1	6	7	7	68*	-12	68*	101*	39*	89*	63*
COc1ccc(C(=O)O)cc1NC(=S)NC(=O)CSc1ccc(Cl)cc1	-2	29	12	-3	-1	3	x	x	x	x
Cc1cc(N/N=C/c2cccc(F)c2)nc(NCc2ccccc2)n1	-16	11	-28	28	-9	60*	55*	5	45	15
O=C(NCCc1ccccc1)/C(=C\c1ccc([N+](=O)[O-])cc1)NC(=O)c1ccc(Br)cc1	3	10	8	-15	-4	56*	36	0	-3	9
C=CCN1C(=O)/C(=C/C=C2/N(CC)c3ccc(S(=O)(=O)N(C)C)cc3N2CC)SC1=S	19	34	18	74*	-9	107*	90*	91*	87*	88*
